# A selection: hits, their analogues and other compounds. The true share with any hit is near 1.8%.
# UBC9 SUMO inh = inhibitors of human SUMOylation (UBC9) | inhibition, % at 35 µM | P63279 | AID 2006 | 0.36% of 290,000 active | HTRF SUMOylation assay, SAE1/SAE2 + UBC9, in vitro; in the data active = inhibition above about 50%, passing the limit was not always enough
# Target sequence (P63279 whole entry, looked up): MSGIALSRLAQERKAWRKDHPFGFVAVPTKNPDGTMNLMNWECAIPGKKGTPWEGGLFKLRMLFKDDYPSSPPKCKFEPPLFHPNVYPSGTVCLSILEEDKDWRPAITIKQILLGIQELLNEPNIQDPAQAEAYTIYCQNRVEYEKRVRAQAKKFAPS
# TPT1 inhibitor = C. albicans TPT1 enzyme inhibition; recombinant caTPT1, FP RNA substrate dephosphorylation; inhibition, % at 5 µM; 0.81% of 300,000 active; AID 1962;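 active = inhibition above the mean of all tested compounds plus 3 SD, set per screening campaign, cut at about 24% in these data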
# HNF4A DNA FP = change in binding of human HNF4 alpha to DNA; HNF4a-FITC DNA binding, fluorescence polarization, 1 h; activity change, % at 10 µM; 0.3% of 360,000 active; in the data active = activity change above about 30%, passing the limit was not always enough
# Target sequence (P41235 whole entry, looked up): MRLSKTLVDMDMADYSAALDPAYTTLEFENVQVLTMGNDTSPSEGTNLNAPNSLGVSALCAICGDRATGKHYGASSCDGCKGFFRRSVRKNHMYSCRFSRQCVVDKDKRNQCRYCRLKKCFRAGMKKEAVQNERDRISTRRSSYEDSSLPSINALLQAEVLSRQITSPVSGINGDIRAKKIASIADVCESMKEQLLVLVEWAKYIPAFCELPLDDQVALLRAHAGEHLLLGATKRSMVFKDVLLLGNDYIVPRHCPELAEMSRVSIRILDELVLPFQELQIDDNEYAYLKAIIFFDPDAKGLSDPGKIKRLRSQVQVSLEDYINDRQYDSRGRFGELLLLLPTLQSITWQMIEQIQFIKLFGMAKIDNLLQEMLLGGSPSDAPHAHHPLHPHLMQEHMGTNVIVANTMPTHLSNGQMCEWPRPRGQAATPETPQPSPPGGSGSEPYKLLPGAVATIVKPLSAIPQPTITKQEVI
# CSN deneddyl inh = CSN deneddylation inhibition; Q92905; Purified CSN, SCF-Nedd8-OG deneddylation, fluorescence polarization; inhibition, % at 12.5 µM; 0.38% of 360,000 active; AID 651999;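 active = pattern-corrected inhibition above about 35%, with an unprinted fluorescence ratio check between 0.5 and 1.5, limit read from the data, passing the limit was not always enough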
#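 Material: purified human Csn5 enzyme expressed in HEK293T cells / Medium: Tris buffer pH 7.5, NaCl, DTT, Tween-20, trehalose, ovalbumin / Compound dosing: 12.5 µM single point / Schedule: 90 min incubation of compound, enzyme and substrate at room temperature / Signal: fluorescence polarization of the substrate / Control set: no-enzyme wells high, enzyme-with-substrate wells low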
# Rpn11 inh = inhibitors of human proteasome Rpn11 | O00487 | human 26S proteasome, Ub4-pepOG fluorescence polarization; 20S core pre-blocked with epoxomicin | calls only at 20 µM | 0.59% of 360,000 active | AID 588493;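 active = inhibition at 20 µM, scaled to each plate's controls, above about 33%, limit read from the data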
# SENP1 FRET inh = SENP1 (human) catalytic domain inhibition. Q9P0U3. 0.21% of 360,000 active. recombinant SENP1 catalytic domain, CyPet-SUMO1-YPet FRET cleavage. inhibition, % at 10 µM;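 active = inhibition at least 30% at 10 µM, raw YFP signal under a set limit, fluorescence ratio 0.5 to 1.5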
#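 Material: hSENP1 catalytic domain, recombinant; medium: Tris pH 8 with BME, BSA, NP40 and catalase; compound: single concentration of 10 µM compound, 0.5% DMSO final; technique: FRET read of cyan and yellow fluorescence; timing: 50 min enzyme reaction, room temperature, light-protected; reagent: SFCypet-SUMO1-SFYpet substrate at 25 nM; control set: no-enzyme low, enzyme-DMSO high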
# caTPT1 confirm = confirmation of Candida albicans TPT1 inhibitors. shares compounds with TPT1 inhibitor. recombinant caTPT1, fluorescence polarization, RNase T1 coupled. inhibition, % at 5 µM. 74% of 2,400 active. AID 2149;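 active = inhibition above the primary screen limit, the mean inhibition of all tested compounds plus 3 SD, cut at about 25% in these data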
# RNase T1 inh = RNase T1 inhibition in TPT1 counter-screen | shares compounds with TPT1 inhibitor | RNase T1 cleavage, fluorescence polarization, 1536-well | inhibition, % at 5 µM | 83% of 2,400 active | AID 2153;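 active = inhibition above the solvent-only control well mean plus 3 SD, limit set per screening run, cut at about 23% in these data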;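 also: inhibitors block cleavage so intact labeled substrate keeps polarization high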
# A number is an active result; . = inactive; / = not tested or not shown; + = active, no number.
SMILES,UBC9 SUMO inh,TPT1 inhibitor,HNF4A DNA FP,CSN deneddyl inh,Rpn11 inh,SENP1 FRET inh,caTPT1 confirm,RNase T1 inh
Cc1[nH]c2ccccc2c1/C=C/C(=O)c1ccccc1,.,31.9,.,.,/,.,62.6,75.3
COc1ccccc1CN(Cc1cc2cc(C)ccc2[nH]c1=O)Cc1nnnn1Cc1ccco1,.,.,.,.,.,.,/,/
C=CCOc1ccc(Cl)cc1CNC1CCCC1,.,.,.,.,.,.,/,/
Cc1ccc(CNC(=O)/C(C#N)=C\c2ccc(N(C)C)cc2)cc1,54.5,57.9,/,/,/,/,63.9,79.9
N#Cc1ccccc1NC(=O)COC(=O)/C=C/c1cn(-c2ccccc2)nc1-c1ccc(Cl)cc1,.,/,.,.,.,.,/,/
COc1ccc(S(=O)(=O)NC2CCCC2)c(Cl)c1Cl,.,.,.,.,.,.,/,/
CCc1cc(/C(Cc2ccc3ccccc3n2)=N\O)c(O)cc1O,.,.,.,.,.,.,/,/
COC(=O)c1cccc(Cn2c(Cl)c(/C=N/Nc3ccccc3C)sc2=O)c1,.,29,.,.,.,.,35,42
Cc1ccc(N=Nc2[nH]c3ccccc3c2O)cc1,.,24.3,.,.,.,.,.,.
Cc1ccc(/C=N/NC(=O)CN2CCN(S(=O)(=O)c3ccc(Br)cc3)CC2)s1,.,.,.,.,.,.,/,/
O=C(O)Cc1sc(NC2CCCCC2)nc1-c1ccc(Cl)cc1,.,137.5,.,65.4,/,.,.,32.3
O=C(O)Cn1cc(/C=c2/sc3nc4ccccc4n3c2=O)c2ccccc21,.,38.6,.,.,.,.,27.6,37.4
Cc1c2cnn(CC(=O)NCCCN3CCCCC3C)c(=O)c2c(C)n1Cc1ccccc1 (stereo not given),.,24.2,.,.,.,.,36.3,44.1
CCOCCCN(C)C1CCN(C(=O)c2oc3ccccc3c2NC(=O)c2cccc([N+](=O)[O-])c2)CC1,.,.,.,.,.,.,/,/
Nc1nc(SCC(=O)Nc2ccc3c(c2)OCO3)n[nH]1,.,41,.,.,.,.,.,.
CC1CN(CC(=O)NCc2ccccc2)CC(C)O1 (stereo not given),.,.,.,.,.,.,/,/
CCC(=O)N1CCN(c2ccccc2NC(=S)NC(=O)c2cccc([N+](=O)[O-])c2)CC1,.,39.1,.,.,.,.,.,.
O=C1NC(=S)SC1=Cc1ccccc1Br,/,/,.,.,.,.,/,/
Cc1ccc(/C=C2\CCC3=C2OC(N)=C(C#N)C3c2ccc(C)cc2)cc1 (stereo not given),.,122.2,.,.,/,.,121.1,111.9
COc1ccc(CNC(=O)c2ccc(N3CCC4(CC3)CC(c3ccc(Cl)cc3)=NO4)c(NC(=O)c3ccccc3)c2)cc1,/,.,.,.,.,.,/,/
COC(=O)CSc1nc(N)c2c3c(sc2n1)C(c1ccccc1)SC(c1ccccc1)C3 (stereo not given),.,72.2,.,.,/,.,.,31.4
CCOc1cc2c(C#N)c(N3CCCCC3)nc(N)c2c(N)n1,.,50.5,.,.,/,.,49.3,58.0
COc1ccc(N=C2O/C(=C/c3sc(=S)n(CC4CCCO4)c3O)N=C2C#N)cc1 (stereo not given),.,45.0,.,.,/,.,51.6,61.1
CC(=O)N1c2ccc3ccccc3c2C2C=CCC2C1c1ccc(Br)cc1 (stereo not given),.,36.1,/,/,/,/,.,.
COc1ccc(CN2C(=O)Cc3c2nc(N)c2c(N)nc(N4CCCCC4)c(C#N)c32)cc1,.,30.6,/,/,/,/,58.3,68.1
SMILES,UBC9 SUMO inh,TPT1 inhibitor,HNF4A DNA FP,CSN deneddyl inh,Rpn11 inh,SENP1 FRET inh,caTPT1 confirm,RNase T1 inh
CC12CCC(C(=O)NNc3ccc([N+](=O)[O-])cc3)(CC1=O)C2(C)C (stereo not given),.,.,.,.,.,.,/,/
CC(NS(=O)(=O)c1ccc([N+](=O)[O-])cc1)C(c1cccs1)N1CCOCC1 (stereo not given),.,36.0,.,.,.,.,.,.
N#C/C(=C\c1ccc(Sc2ccccc2)o1)c1nc2ccccc2[nH]1,.,50.6,.,.,.,.,59.5,70.0
COC(=O)CN1C(=O)COc2ccc(S(=O)(=O)NCc3ccccc3)cc21,.,.,.,.,.,.,/,/
CC(C)c1ccccc1NC(=S)NN(Cc1ccccc1)c1ccccc1,.,.,.,.,.,.,/,/
CN(CCOC(=O)c1ccccc1)Cc1ccccc1,.,.,.,.,.,.,/,/
O=C(N/N=C/c1c(O)n(-c2ccccc2Cl)c(=O)c2ccccc12)C1COc2ccccc2O1 (stereo not given),.,26,.,.,.,.,65,79
CC(C)(C)C1CCc2c(sc(N)c2C(N)=O)C1 (stereo not given),.,24.5,.,.,.,.,.,.
Cc1cccc(C)c1NC(=O)CN(C)C(=O)Cn1c(=O)cnc2ccccc21,.,.,.,.,.,.,/,/
CN(C)S(=O)(=O)c1cc(NC(=O)CN2CCCc3ccccc32)ccc1Cl,.,46,.,.,/,.,51,61
Cc1ccc(C)c(S(=O)(=O)Nc2cc(SCC(=O)O)c(O)c3ccccc23)c1,.,.,.,.,.,.,/,/
CCN(CC)c1ccc(/C=C(\C#N)C(=O)NCc2ccco2)cc1,.,110.0,/,/,/,/,103.7,113.5
CCc1ccc(NC(=O)C(C)Oc2nnc(-c3cccs3)c(-c3cccs3)n2)cc1 (stereo not given),.,.,.,.,.,.,/,/
O=S(=O)(c1ccc(=S)[nH]c1)N1CCOCC1,/,/,.,.,.,.,/,/
CCCn1c2c(c(O)c(C(=O)NCc3ccccc3)c1=O)CCCC2,.,.,.,.,.,.,/,/
COC(=O)CSc1nc(N)c2c3c(sc2n1)CCCC3,.,.,.,.,.,.,/,/
CC(C)(C)C(=O)N1c2ccccc2CCc2ccccc21,.,.,.,.,.,.,/,/
CC(=O)Nc1nc2cc([N+](=O)[O-])ccc2s1,/,/,.,.,.,.,/,/
CCOc1ccccc1/C=N/NC(=O)c1cccc(S(=O)(=O)N(CC)CC)c1,.,.,.,.,.,.,/,/
O=C(CN(C(=O)c1csnn1)c1cccc(C(F)(F)F)c1)NCc1ccc(F)cc1,.,.,.,.,.,.,/,/
